Consider 1 molecule from ChEMBL document CHEMBL1140675, “Discovery of a novel class of benzazepinone Na(v)1.7 blockers: potential treatments for neuropathic pain” (Bioorg Med Chem Lett, 2007).

The nature of data set [1]: Cmax in rat at 1.0 mg/kg, iv or 3.0 mg/kg, po. The data set is classed as ADME, organism-based. The note with it: in vivo.
Data set [2] has as its target T1, Sodium channel protein type 9 subunit alpha (Homo sapiens, UniProt Q15858). Put plainly: Binding affinity at human inactive state Nav1.7 by whole cell electrophysiology.
Another data set addresses hERG (KCNH2) (Homo sapiens, UniProt Q12809). The data set is described as follows: Displacement of [35S]-MK0499 from human ERG receptor expressed in HEK293 cells at 10 uM. The data set is classed as cell-based. The settings on record: HEK293 cells expressing human ERG, probe [35S]-MK0499. The method, boiled down: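 Binding assay measuring displacement of radiolabelled ligand (35S-MK-0499 for hERG; 3H-diltiazem for Cav1.2); % inhibition at 10 µM test compound.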
In general terms: Loss of bound radioactivity is the signal in a displacement assay; it reports binding, not function.

The test system of data set [3] is Rattus norvegicus. Put plainly: Reversal of allodynia in rat spinal nerve ligation model at 10 mg/kg, po after 4 hrs. Type of data set: functional. The method, boiled down: (§1)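 L5 spinal nerve ligated and transected in rats to induce neuropathy; tactile allodynia measured with calibrated Von Frey filaments before and 1 week after surgery. Rats with significant allodynia were dosed orally and % reversal of allodynia determined at 2 and 4 h post-dose; n = 8.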

Data set [4] is described as follows: Plasma clearance in dog at 0.38 mg/kg, iv or 1.5 mg/kg, po. Type of data set: ADME, organism-based, Canis lupus familiaris.
Data set [5] concerns Rattus norvegicus. Put plainly: Blockade of spontaneous neuronal firing in rat peripheral axotomy model at 2 mg/kg, iv after 60 mins. The data set is classed as functional. The settings on record: 1 h. The method, boiled down: (§2)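 Iv infusion given after baseline spontaneous firing frequency was established; firing frequency then recorded for 60 min post-dose, with % inhibition at 10, 30 and 60 min; n = 6.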

Data set [6] in a line: Plasma clearance in rat at 1.0 mg/kg, iv or 3.0 mg/kg, po. The data set is classed as ADME, organism-based.
Data set [7] is described as follows: Cmax in dog at 0.38 mg/kg, iv or 1.5 mg/kg, po. The data set is classed as ADME, organism-based, Canis lupus familiaris. The note with it: in vivo.
The nature of data set [8]: Bioavailability in dog at 1.5 mg/kg, po. The data set is classed as ADME, organism-based, Canis lupus familiaris. The note with it: in vivo.
The subject of data set [9] is Rattus norvegicus. Put plainly: Reversal of allodynia in rat spinal nerve ligation model at 10 mg/kg, po after 2 hrs. Type of data set: functional. The method, boiled down: as §1
A short description of data set [10]: Bioavailability in rat at 3.0 mg/kg, po. The note with it: in vivo. Type of data set: ADME, organism-based.
Data set [11] can be described thus: Half life in rat at 1.0 mg/kg, iv or 3.0 mg/kg, po. The settings on record: in vivo. The data set is classed as ADME, organism-based.
Data set [12] addresses Voltage-dependent L-type calcium channel subunit alpha-1C (Homo sapiens, UniProt Q13936). The data set is described as follows: Displacement of [3H]diltiazem from human Cav1.2 expressed in HEK293 cells. Type of data set: cell-based. The method, boiled down:
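Cav1.2 binding assay measuring displacement of 3H-diltiazem.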

Data set [13] is described as follows: Half life in dog at 0.38 mg/kg, iv or 1.5 mg/kg, po. The data set is classed as ADME, organism-based, Canis lupus familiaris. The note with it: in vivo.
The test system of data set [14] is Rattus norvegicus. The data set is described as follows: Blockade of spontaneous neuronal firing in rat peripheral axotomy model at 2 mg/kg, iv after 10 mins. The data set is classed as functional. In outline:
as §2

Data set [15] deals with T1, Sodium channel protein type 9 subunit alpha. Put plainly: Blockade of human Nav1.7 by FRET assay. The method, boiled down:
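Functional membrane-potential assay of channel block on human Nav1.7; read-out is FRET between two membrane-associated dyes; IC50 in nM.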

Data set [16] has as its system Rattus norvegicus. The data set is described as follows: Blockade of spontaneous neuronal firing in rat peripheral axotomy model at 2 mg/kg, iv after 30 mins. Type of data set: functional. The settings on record: 0.5 h. The method, boiled down: as §2

T1 sequence (Q15858 whole entry): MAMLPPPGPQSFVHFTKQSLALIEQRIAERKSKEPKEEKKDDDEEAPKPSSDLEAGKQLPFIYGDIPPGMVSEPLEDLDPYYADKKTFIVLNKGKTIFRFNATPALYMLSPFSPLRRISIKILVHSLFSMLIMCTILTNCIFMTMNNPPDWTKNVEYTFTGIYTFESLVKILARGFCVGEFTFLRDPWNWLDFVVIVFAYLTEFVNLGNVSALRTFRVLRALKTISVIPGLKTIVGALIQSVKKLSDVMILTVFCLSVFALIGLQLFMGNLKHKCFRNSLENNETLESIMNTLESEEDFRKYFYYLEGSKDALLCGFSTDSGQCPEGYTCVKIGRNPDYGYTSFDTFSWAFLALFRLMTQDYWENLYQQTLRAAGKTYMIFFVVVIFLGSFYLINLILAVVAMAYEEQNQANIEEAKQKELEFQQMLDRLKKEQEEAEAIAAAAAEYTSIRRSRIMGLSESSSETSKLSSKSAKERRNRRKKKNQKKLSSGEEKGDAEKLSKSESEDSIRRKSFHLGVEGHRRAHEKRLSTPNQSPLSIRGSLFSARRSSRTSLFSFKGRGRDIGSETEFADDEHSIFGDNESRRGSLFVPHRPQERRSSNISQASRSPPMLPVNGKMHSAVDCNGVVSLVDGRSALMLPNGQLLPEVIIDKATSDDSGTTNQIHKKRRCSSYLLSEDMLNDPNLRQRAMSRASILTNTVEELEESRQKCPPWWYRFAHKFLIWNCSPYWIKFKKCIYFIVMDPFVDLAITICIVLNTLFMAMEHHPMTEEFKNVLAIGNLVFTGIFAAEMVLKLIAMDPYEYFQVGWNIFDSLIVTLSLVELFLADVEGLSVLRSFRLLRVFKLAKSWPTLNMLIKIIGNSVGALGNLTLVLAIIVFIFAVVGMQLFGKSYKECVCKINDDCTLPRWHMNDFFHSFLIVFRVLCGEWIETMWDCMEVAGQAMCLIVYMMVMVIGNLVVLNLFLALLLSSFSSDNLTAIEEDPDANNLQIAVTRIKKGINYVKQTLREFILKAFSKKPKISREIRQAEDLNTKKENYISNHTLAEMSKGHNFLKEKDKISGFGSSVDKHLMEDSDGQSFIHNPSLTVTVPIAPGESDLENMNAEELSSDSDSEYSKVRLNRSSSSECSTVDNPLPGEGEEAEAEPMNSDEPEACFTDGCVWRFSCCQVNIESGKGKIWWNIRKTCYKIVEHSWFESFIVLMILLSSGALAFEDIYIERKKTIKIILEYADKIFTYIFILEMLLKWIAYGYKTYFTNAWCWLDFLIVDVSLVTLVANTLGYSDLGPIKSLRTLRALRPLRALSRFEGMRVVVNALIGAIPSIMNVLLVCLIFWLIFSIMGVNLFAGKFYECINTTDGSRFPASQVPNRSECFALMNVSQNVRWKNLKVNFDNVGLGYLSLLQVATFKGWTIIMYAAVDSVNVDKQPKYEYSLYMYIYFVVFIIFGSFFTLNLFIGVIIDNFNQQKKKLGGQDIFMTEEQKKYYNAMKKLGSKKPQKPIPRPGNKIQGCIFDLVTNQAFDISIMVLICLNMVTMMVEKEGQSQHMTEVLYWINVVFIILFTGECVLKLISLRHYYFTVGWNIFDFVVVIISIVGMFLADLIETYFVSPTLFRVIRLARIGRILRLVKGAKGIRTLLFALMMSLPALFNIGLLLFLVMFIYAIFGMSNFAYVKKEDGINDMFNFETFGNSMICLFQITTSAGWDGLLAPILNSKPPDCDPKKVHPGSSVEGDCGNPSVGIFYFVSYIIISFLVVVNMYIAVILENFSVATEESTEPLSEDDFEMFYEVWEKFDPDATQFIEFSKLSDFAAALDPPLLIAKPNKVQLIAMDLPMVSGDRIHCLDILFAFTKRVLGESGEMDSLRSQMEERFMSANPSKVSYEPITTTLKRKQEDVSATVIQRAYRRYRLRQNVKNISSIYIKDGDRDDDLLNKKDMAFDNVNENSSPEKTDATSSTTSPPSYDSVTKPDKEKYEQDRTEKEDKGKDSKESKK
Voltage-dependent L-type calcium channel subunit alpha-1C, sequence (Q13936 whole entry): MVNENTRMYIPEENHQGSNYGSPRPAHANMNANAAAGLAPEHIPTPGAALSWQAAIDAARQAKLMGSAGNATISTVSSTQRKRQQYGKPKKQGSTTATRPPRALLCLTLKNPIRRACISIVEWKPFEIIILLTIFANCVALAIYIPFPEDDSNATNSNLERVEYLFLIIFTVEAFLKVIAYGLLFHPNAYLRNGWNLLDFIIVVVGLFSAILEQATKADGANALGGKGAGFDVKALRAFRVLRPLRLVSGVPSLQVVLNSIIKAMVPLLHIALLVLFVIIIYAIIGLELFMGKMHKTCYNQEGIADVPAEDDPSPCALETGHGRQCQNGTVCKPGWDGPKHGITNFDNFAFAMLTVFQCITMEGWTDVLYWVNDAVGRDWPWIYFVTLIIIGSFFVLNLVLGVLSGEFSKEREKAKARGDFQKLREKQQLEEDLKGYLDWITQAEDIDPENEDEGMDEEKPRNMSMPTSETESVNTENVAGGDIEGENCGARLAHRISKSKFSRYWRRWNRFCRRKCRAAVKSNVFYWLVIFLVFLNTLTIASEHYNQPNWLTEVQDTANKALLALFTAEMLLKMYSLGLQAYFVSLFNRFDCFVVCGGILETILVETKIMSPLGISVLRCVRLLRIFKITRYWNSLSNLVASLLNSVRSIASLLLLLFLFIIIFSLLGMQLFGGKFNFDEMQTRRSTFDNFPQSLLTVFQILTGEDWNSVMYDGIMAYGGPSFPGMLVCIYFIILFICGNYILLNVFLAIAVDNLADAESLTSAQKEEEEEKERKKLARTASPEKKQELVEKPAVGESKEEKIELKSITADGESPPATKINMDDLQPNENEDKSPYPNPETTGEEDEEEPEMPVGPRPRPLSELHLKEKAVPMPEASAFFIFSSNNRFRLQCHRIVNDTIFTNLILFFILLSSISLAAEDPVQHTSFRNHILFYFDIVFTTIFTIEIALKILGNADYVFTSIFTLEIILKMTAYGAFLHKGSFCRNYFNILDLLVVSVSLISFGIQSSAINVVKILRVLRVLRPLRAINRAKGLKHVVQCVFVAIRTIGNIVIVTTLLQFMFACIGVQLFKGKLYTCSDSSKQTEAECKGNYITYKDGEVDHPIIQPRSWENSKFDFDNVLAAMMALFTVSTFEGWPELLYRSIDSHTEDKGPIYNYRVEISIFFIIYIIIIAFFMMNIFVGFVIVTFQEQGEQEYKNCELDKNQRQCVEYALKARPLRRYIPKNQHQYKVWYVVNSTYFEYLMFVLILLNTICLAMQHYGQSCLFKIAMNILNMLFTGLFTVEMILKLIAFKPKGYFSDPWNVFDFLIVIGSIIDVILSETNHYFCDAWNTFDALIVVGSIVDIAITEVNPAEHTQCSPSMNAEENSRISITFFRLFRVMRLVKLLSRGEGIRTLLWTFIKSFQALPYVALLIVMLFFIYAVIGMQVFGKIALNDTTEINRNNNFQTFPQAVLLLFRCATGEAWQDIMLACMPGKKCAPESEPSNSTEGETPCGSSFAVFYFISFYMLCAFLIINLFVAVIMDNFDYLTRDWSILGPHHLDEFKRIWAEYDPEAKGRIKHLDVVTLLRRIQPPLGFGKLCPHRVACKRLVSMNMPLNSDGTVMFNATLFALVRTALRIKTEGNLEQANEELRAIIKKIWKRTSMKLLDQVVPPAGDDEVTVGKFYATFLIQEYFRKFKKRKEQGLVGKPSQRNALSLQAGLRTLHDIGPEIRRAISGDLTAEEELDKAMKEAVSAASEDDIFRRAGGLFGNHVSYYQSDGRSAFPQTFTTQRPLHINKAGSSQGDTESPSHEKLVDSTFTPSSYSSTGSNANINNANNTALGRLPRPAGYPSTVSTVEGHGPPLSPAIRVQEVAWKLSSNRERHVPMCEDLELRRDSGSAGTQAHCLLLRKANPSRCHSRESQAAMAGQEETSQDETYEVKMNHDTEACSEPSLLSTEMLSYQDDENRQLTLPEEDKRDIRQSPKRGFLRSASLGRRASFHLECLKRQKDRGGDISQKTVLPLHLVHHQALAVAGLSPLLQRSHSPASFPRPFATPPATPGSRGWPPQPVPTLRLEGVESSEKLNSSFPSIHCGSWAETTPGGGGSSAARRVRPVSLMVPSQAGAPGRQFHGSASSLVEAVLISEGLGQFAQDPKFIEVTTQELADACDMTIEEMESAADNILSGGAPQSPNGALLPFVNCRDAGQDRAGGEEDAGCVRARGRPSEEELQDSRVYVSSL

`CC(C)N1C(=O)[C@H](NC(=O)[C@@H](Cc2ccccc2OC(F)(F)F)NC(=O)OC(C)(C)C)CCc2ccccc21`: the Cmax in [1] was found to be 300 nM; in data set [7], 70 nM. Besides, the affinity in data set [2], expressed as Ki, was 40 nM. The inhibition at 10 µM on hERG (KCNH2) is 18%. Besides, the Activity with Rattus norvegicus [3] turned out to be 40%; in the data set on Rattus norvegicus [9], 43%. The figures for the clearance in [4] and in [6] were 15 mL/min/kg and 24 mL/min/kg, respectively. The inhibition in vivo at 2 mg/kg turned out to be 93% with Rattus norvegicus [5], 100% with Rattus norvegicus [14] and 100% with Rattus norvegicus [16]. The bioavailability came to 9% in data set [8] and 24% in data set [10]. In addition, the half-life is 138 min in [11] and 252 min in data set [13]. In addition, the results for the IC50 in data set [12] and in data set [15] were 3.5 µM and 35 nM, respectively.

What is called Cmax is the maximum level reached in the sampled fluid or tissue. As usually defined, the Ki is the dissociation constant of the complex between target and ligand, obtained from inhibition or displacement. Lower therefore signals a stronger hold on the target. The inhibition is the relative decrease from the control value, in per cent. Broadly, the inhibition in vivo is the change of the read-out against control, counted positive when it falls. Read a low inhibition in vivo as a response near the control. A word on the bioavailability: it is the share of a dose that reaches the circulation, judged against a reference dose that is usually intravenous. A low value points to poor availability. By half-life is commonly meant the time needed for the level to fall by half in the phase considered. Low readings indicate fast loss, high ones slow loss. One may read the IC50 as the midpoint of a concentration-inhibition curve.
